From the EternaBench riboswitch data come the findings set out here.

The series has as its system MS2 coat protein. The experiment in a line: apparent Kd, MS2 coat protein; higher = weaker binding; RNA-MaP array; FMN 200 µM where present. Summed up:
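Binding was read on Illumina sequencing-chip clusters where stalled E. coli RNA polymerase had transcribed each design. A titration of SNAP-549-labelled MS2 coat protein began at 0.7 or 1.5 nM and doubled to 3 µM, once without ligand and once with constant ligand, in 100 mM Tris-HCl pH 7.5, 80 mM KCl, 4 mM MgCl2, BSA, DTT, yeast tRNA and Tween-20. The apparent Kd is the median of filtered per-cluster binding-curve fits, based on green signal normalised to red-channel RNA signal and control-cluster median Fmax.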

The mark [1] stands for this setting: designed as: OFF switch for flavin mononucleotide, no ligand.
Setting [2] is: ligand present: flavin mononucleotide, designed as: OFF switch for flavin mononucleotide.
The mark [3] stands for this setting: designed as: ON switch for flavin mononucleotide, no ligand.
[4] abbreviates: ligand present: flavin mononucleotide, designed as: ON switch for flavin mononucleotide.

For “ACAAGAUCAGGAUAUACAUGAGGAUCACCCAUGUUUAUCAAAAAGGGACUUUCUUUAUGUAGAAGGGAUCUUGU”, the apparent Kd (as a rule, the concentration giving half-maximal binding under the conditions of the assay) was 0.0728 µM under setting [1] and 0.0701 µM under setting [2]. “CGUGUACGAGGAUAUAGAUUGAAUGACAUGAGGAUCACCCAUGUGAUCGAUCUAUUUGAUUUAGAAGGUGUACAUG”: the “apparent Kd” value by setting is: under setting [1], 0.014 µM; under setting [2], 0.0169 µM. Consider “UUGGUGUACGUAGGAUAUGUAGGAUAUUCCUACAUGAGGAUCACCCAUGUAUGCAUGGAAGAAGGACAGAAGGACGUGCACCAU”, for which the “apparent Kd” value turned out to be 0.203 µM under setting [3] and 0.014 µM under setting [4]. For the sequence “GUUAUAAAGGUAGGAUAUAGUAUUAUAAUUAAAUUAGAAGGAUCUCACAUGAGGAUCACCCAUGUAAGAGGAUCACCCAUGUAU”, the “apparent Kd” value under setting [1] turned out to be 0.0114 µM and the “apparent Kd” value under setting [2] was determined as 0.00866 µM. For “UUGGACGUCGUAGAAUAUGUAGGAUAUUCCUACAUGAGGAUCACCCAUGUUGACAUGGAAGAAGGACAGAAGGACGAUGUCCAU”, the “apparent Kd” value was determined as 0.188 µM under setting [3] and 0.00702 µM under setting [4]. For “GGAUAGGACAGAGGAUAUGCGUGCUAGAGAUACUAGCAAAAUUUCCUCACAUGAGGAUCACCCAUGUAGAAGGCUGUCCUAUCG”, the “apparent Kd” value turned out to be 0.00775 µM under setting [1] and 0.0662 µM under setting [2]. Regarding “UGCAGACGAGGAUAUGAUCAAUAAUACAUGAGGAUCACCCAUGUAAUACUGAUCCAUGGAUCAGAAGGCGUCUGCA”, the “apparent Kd” value came to 0.0167 µM under setting [1] and 0.0229 µM under setting [2]. As to “CCUUUGUCAGGAUAUCAGUACAGGUCGAGUUUAGACCUGUUUGAGAAGGGACAUGAGGAUCACCCAUGUAAAAC”, the “apparent Kd” value by setting is: under setting [1], 0.125 µM; under setting [2], 0.161 µM. Regarding “CGCUGGUGACAGCAUCCAUCAAAACAUGAGGAUCACCCAUGUAGAAGGCUGUACGGUUACCGUACAGAGGAUAUACAAUGAUGA”, the “apparent Kd” value was determined as 0.0159 µM under setting [1] and 0.0264 µM under setting [2]. On the same counts, the results for “GUGUGCAGAGGAUAUACAGAGGAAAAGAAAAGAGAAGGGAGACAUGAGGAUCACCCAUGUAGAAGGCUGAGUGU” are 0.0644 µM and 0.0919 µM.

In the case of “UUAAAUCAUGUAGGAUAUGCAUGGCGAAGCUACGCAGAAGGACAUGAGGAUCACCCAUGUUAUAGCUACCCAGUACGGUGGCAA”, the “apparent Kd” value is 0.0955 µM under setting [1] and 0.251 µM under setting [2]. “AUGAAAUACUAGCACGGCGCGGCACAGGAUAUGCCUCAACAUGAGGAUCACCCAUGUCACUGUAGGUAGAAGGGUGUUAGCGAA”: the “apparent Kd” value was 0.0184 µM under setting [3] and 0.00552 µM under setting [4]. “CUCUUGUGAGGAUAUCAGGUGUGCUAGCGUACUGGUACAUCUGAGAAGGCACAUGAGGAUCACCCAUGUUUCUA”: the “apparent Kd” value under setting [1] was determined as 0.148 µM and the “apparent Kd” value under setting [2] amounted to 0.0232 µM. As to “UCAUGUAUGUAGGAUAUCGAUGUCCUUGGACAUCGAGAAGGACGUACAUGAGGAUCACCCAUGUAACUUGCAUG”, the “apparent Kd” value under setting [1] was 0.0254 µM and the “apparent Kd” value under setting [2] turned out to be 0.0168 µM.

Turning to “CAAAUCUGAGGAUAUCGAUAUUUGUACAUGAGGAUCACCCAUGUCCUAUUUAUAAAAUCCCGAGAAGGCAGUGUAU”, the “apparent Kd” value under setting [1] amounted to 0.0146 µM and the “apparent Kd” value under setting [2] is 0.0229 µM. Regarding “UAGAUGGGAGGAUAUACGUAGAUGCGGAUUCGUGUGGUGCUACAUGAGGAUCACCCAUGUAGAAGGCCCGUCUU”, the “apparent Kd” value by setting is: under setting [1], 0.0171 µM; under setting [2], 0.0722 µM. Regarding “AGUGCCUCGAGAGGAUAUAUACAUGAGGAUCACCCAUGUAACGAGGUGGAAACACCUCGAAAUGUAUAGAAGGCUCGAGGCACA”, the “apparent Kd” value under setting [1] worked out at 0.0284 µM and the “apparent Kd” value under setting [2] amounted to 0.05 µM. For the sequence “CUUUCGUGAGGAUAUGUGGCUUAAAUCGUGAGAUCGAGGCUACAGAAGGCACAUGAGGAUCACCCAUGUUCCUC”, the “apparent Kd” value under setting [1] is 0.036 µM and the “apparent Kd” value under setting [2] amounted to 0.569 µM. As to “GUAUCUUACCAAGGAUAUUUACGAUUAGUGUAGACAUGAGGAUCACCCAUGUGGCCUUAGUCACGGGAGAAGGUGGUUUGAUAC”, the “apparent Kd” value is, setting by setting: under setting [3], 0.317 µM; under setting [4], 0.0737 µM. In the case of “GUAUUUAGAUAAGGAUAUAAGUCUAUGACAUGAGGAUCACCCAUGUGUGUCUUAGAAGGUAUUUGGGUAAUAUUGUUACAGUAA”, the “apparent Kd” value under setting [4] is 0.0163 µM.

“UUUAUAAAUUAGAAGGCGAGAUAAAUUACAAUAGACAUGAGGAUCACCCAUGUGUACCCAUGUUUUGAGGAUAUAGUCAUAUAU”: the “apparent Kd” value under setting [3] stood at 1.14 µM and the “apparent Kd” value under setting [4] stood at 0.624 µM. As to “CGGCGGAAAGGAUAUGCAGUAAUAUCCAAAUGUGGGCCACGACAUGAGGAUCACCCAUGUAGAAGGUUCAGCCG”, the “apparent Kd” value is, setting by setting: under setting [1], 0.0147 µM; under setting [2], 0.0136 µM.

Take “GGCAAUAUGUAGGAUAUCGUAUCGGAAACGAUACGAGAAGGGCAAACAUGAGGAUCACCCAUGUUCCUUAAGCC”: the “apparent Kd” value reads like this: under setting [1], 0.015 µM; under setting [2], 0.0174 µM. Regarding “ACUAAAGAAGGAUAUACUAACGAACCUCAAACAUAGAUAAAACAUGAGGAUCACCCAUGUAGAAGGUCUAGACU”, the “apparent Kd” value amounted to 0.0317 µM under setting [1] and 0.0396 µM under setting [2]. Take “UUUAUAAAUUAGAAGGCGUGAUAAAAUACAAUAGACAUGAGGAUCACCCAUGUGUACCCAUGUUAUGAGGAUAUAGUCAUAUAU”: the “apparent Kd” value runs as follows: under setting [3], 0.279 µM; under setting [4], 0.233 µM.

For the sequence “GAUCCACAUGAGGAUCACCCAUGUGAGGAUAUGUUGUUAGCUUUUUGCCGUAAGCCAUAUAGAAGGCACGGGUG”, the “apparent Kd” value is, setting by setting: under setting [1], 0.0201 µM; under setting [2], 0.0223 µM. With “GCCGGUUCCCUAGGAUAUGUACAUGAGGAUCACCCAUGUGCCUCUAGAGCCGGAACAGGGCAUGUACAGAAGGAGGGUCGACCC”, under setting [2], the “apparent Kd” value was 0.00803 µM. Consider “GAACUGAAGCUUAGCUUUAGUCGUACAUGAGGAUCACCCAUGUAGGAUAUGGUAGGCAUAGCUUACUAGAAGGAUAGAGUGAUC”, for which the “apparent Kd” value runs as follows: under setting [1], 0.198 µM; under setting [2], 0.0696 µM. Take “GUGCCUUGGGAGAAGGCAGCAUGCAAAGCAUUCUGAGGAUAUUCAUACCGGAAACGGACAUGAGGAUCACCCAUGUGGCACAAA”: the “apparent Kd” value reads like this: under setting [3], 1.47 µM; under setting [4], 0.0721 µM. Regarding “CGAUGUUAUGUCAGGAUAUGCGUUGCGAAAGCAAUGUAGAAGGGACAUGAGGAUCACCCAUGUGCUAACCAUCG”, the “apparent Kd” value is, setting by setting: under setting [1], 0.0187 µM; under setting [2], 0.0511 µM. “GCUCUCGGAGGAUAUGUGCCGAGUGACAUGAGGAUCACCCAUGUAUUUCUCCUGUAAUCUACAGAAGGCCGAGGCG”: the “apparent Kd” value by setting is: under setting [1], 0.161 µM; under setting [2], 0.0239 µM. In the case of “CAUUUUGCCGAGGAUAUGGAGGAUGACACUCUACCAGAAGGUGGCACAUGAGGAUCACCCAUGUGGAGUUCGCG”, the “apparent Kd” value is, setting by setting: under setting [1], 0.0793 µM; under setting [2], 0.0927 µM. For “GGUCGUCUCAUUAACAUGAGGAUCACCCAUGUCAAAAGACAUGAGGAUAUGGAUCCUAAUUGGAUCCAGAAGGCAUGGACGACC”, the “apparent Kd” value was 1.11 µM under setting [3] and 0.0604 µM under setting [4].

On to “AGCGAACAGGCUAACAUGAGGAUCACCCAUGUGGACUCAUGGUAGGAUAUCGGGAAGGAGGAAACCGAGAAGGGCCGGUGAGCU”, for which the “apparent Kd” value reads like this: under setting [3], 0.254 µM; under setting [4], 0.0628 µM. Turning to “GGGUGGCGUAGAGGAUAUGUGGUACAUGAGGAUCACCCAUGUGCAUAUGAUGUUCAUGUUUAUGUAUAGAAGGCUACGUCGCUA”, the “apparent Kd” value under setting [3] came out at 0.0261 µM and the “apparent Kd” value under setting [4] is 0.0364 µM. In the case of “UUUGGGUGGCUGGAGGAUAUUCGAGUGGUUACAUGAGGAUCACCCAUGUGUCGCGCGGUACGCGAGGAGAAGGCUGGCGGCCGUU”, the “apparent Kd” value turned out to be 0.0797 µM under setting [3] and 0.037 µM under setting [4]. On the same counts, the results for “UUAAUUCGAAACAUGAGGAUCACCCAUGUGUUGUGGUUAAUAUAGGAUAUGAGGAUACUUUUUUGUCAGAAGGAUGAUGGUACU” are 0.0118 µM and 0.0108 µM.

Regarding “GCAGAUCACGUGAGGAUAUCGUCUACCUCGGUAGUCGAGAAGGCACAUGAGGAUCACCCAUGUGAGUGUUCUGC”, the “apparent Kd” value runs as follows: under setting [1], 0.0201 µM; under setting [2], 0.0195 µM. In the case of “CGUAACUGCAUAGGAUAUUGAUACAUGAGGAUCACCCAUGUUUUUCGGAUUUGUAAUAUACUAAGCAAGAAGGAUGGAGUUACG”, the “apparent Kd” value was 0.00804 µM under setting [3] and 0.00566 µM under setting [4].

For “AAGUGCCUGUCGAUGCUCGACAUGAGGAUCACCCAUGUACAGCAGGAUAUGCAGAACUACCUCGUGCAGAAGGGCUGUACCAAU”, the “apparent Kd” value runs as follows: under setting [1], 0.0971 µM; under setting [2], 0.0801 µM. With “GUGCUAUGAGGAUAUACGUUGGUGGGCAUCUGUGUGCUCCUACAUGAGGAUCACCCAUGUAGAAGGCAUGUCAC”, the “apparent Kd” value turned out to be 0.0124 µM under setting [1] and 0.0219 µM under setting [2]. With “UUAAAUCAUGUAGGAUAUGCAUGGCGAAGCUACGCAGAAGGACAUGAGGAUCACCCAUGUUCUGGCGUCUGAGUACAGAUGCAA”, the “apparent Kd” value was found to be 0.0203 µM under setting [1] and 0.0488 µM under setting [2]. On the same counts, the results for “ACUACUUAGUGAGGAUAUACAUAAUUUAUAACUGUAGAAGGCACAAACCUCAAUACAUGAGGAUCACCCAUGUUUUAUAUCUAU” are 0.0327 µM and 0.0464 µM. As to “CGCUCAUUAUAUAAGGAAAGAAUCAGAAGGCGUUACAUGAGGAUCACCCAUGUUUUGUAUAGUAACGAGGAUAUGAUAUGAGCG”, the “apparent Kd” value runs as follows: under setting [1], 0.0186 µM; under setting [2], 0.016 µM. “UUUUAACAUGAGGAUCACCCAUGUGAGGAUAUCGAAAUUUAUAUUAAUAUUAUUAAUACGAGAAGGCACAUUUU”: the “apparent Kd” value worked out at 0.0369 µM under setting [1] and 0.0618 µM under setting [2].

For “ACAUGAGGAUCACCCAUGUUAUCCGGGACUUCAAUUGUUUCUAGAAGGCUGUUUGCUUGUUAGUCAGAGGAUAUAGAAUCAAAU”, the “apparent Kd” value is, setting by setting: under setting [1], 0.0102 µM; under setting [2], 0.0101 µM. Take “UGAGAUGUAGUAGGAUAUCAGGUUACAUGAGGAUCACCCAUGUUAGAUUGGUGGAUAGAUGUUGAUGAGAAGGACUUUUGAGUU”: the “apparent Kd” value reads like this: under setting [1], 0.0635 µM; under setting [2], 0.1 µM.

Turning to “UGCUUCAUGUAAGGAUAUGCAGCCGUUUCGGCUGCAGAAGGUACUAUAAUACAUGAGGAUCACCCAUGUCUCUCGCAUUGCGAG”, the “apparent Kd” value came to 0.24 µM under setting [3] and 0.0956 µM under setting [4].
